Test results reported in ChEMBL document CHEMBL4811273, “Discovery of a novel series of GPR119 agonists: Design, synthesis, and biological evaluation of N-(Piperidin-4-yl)-N-(trifluoromethyl)pyrimidin-4-amine derivatives” (Bioorg Med Chem, 2021).
Converted amounts (≈) assume the structure as drawn. The source made the active and inactive calls. The rule behind the calls is not given here.

What was measured:
[1] = molecular target: T1, Glucose-dependent insulinotropic receptor (Homo sapiens, UniProt Q8TDV5); assay: Agonist activity at human GPR119 expressed in CHO cells co-expressing cyclic AMP response element-luciferase reporter gene incubated for 2 hrs by steady-glo luciferase assay; format: functional, cell-based
T1 sequence (Q8TDV5 whole entry): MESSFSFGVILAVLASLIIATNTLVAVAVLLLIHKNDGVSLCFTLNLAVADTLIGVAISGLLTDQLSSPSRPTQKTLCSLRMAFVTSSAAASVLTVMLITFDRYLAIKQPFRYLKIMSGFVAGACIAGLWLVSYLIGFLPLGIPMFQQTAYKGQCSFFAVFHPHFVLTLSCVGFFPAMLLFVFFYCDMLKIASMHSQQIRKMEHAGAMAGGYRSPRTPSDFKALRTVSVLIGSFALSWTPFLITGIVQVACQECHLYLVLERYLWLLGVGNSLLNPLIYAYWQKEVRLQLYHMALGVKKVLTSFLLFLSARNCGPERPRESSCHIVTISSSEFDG
How it was run: (§1)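 CHO cells stably expressing human or rat GPR119 were seeded at 10,000 cells/well in MEMα with 10% FBS and Geneticin and grown overnight at 37 °C. After one wash, cells were exposed to compounds at various concentrations in MEMα/20 mM HEPES/0.1% BSA for 2 h. cAMP-driven luciferase was read with Steady-Glo and normalized to vehicle and reference wells. EC50 is the mean, n = 2.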

hERG (KCNH2) = hERG (KCNH2) (Homo sapiens, UniProt Q12809); assay: Inhibition of human ERG expressed in CHO cells at 10 uM at holding potential of -80 mV by patch clamp method; format: cell-based; conditions: CHO cells expressing human ERG
[2] = Hepatic clearance in human liver microsomes measured up to 30 mins by LC/MS/MS analysis; format: ADME, Microsome; conditions: read-out: CLH
How it was run: (§2)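 Human or rat liver microsomes (0.2 mg/mL protein) were incubated with 1 μM compound in 50 mM potassium phosphate, pH 7.4. The reaction was started with an NADPH-generating system and stopped with acetonitrile at 15 and 30 min. Parent compound was quantified by LC/MS/MS, and CLint (μL/min/mg) was taken from the slope of the concentration–time plot.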

[3] = Hepatic clearance in rat liver microsomes measured up to 30 mins by LC/MS/MS analysis; format: ADME, Microsome; conditions: read-out: CLH; how it was run: as §2
[4] = Aqueous solubility of the compound at pH 6.8 by HPLC analysis; format: physicochemical; conditions: buffer
How it was run: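 DMSO stock solutions were added in small volumes to aqueous buffer at pH 6.8 and incubated. Precipitate was removed by filtration, and the filtrate was quantified by HPLC.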

[5] = molecular target: T2, Glucose-dependent insulinotropic receptor (Rattus norvegicus, UniProt Q7TQN8); assay: Agonist activity at rat GPR119 expressed in CHO cells co-expressing cyclic AMP response element-luciferase reporter gene incubated for 2 hrs by steady-glo luciferase assay; format: functional, cell-based; how it was run: as §1
T2 sequence (Q7TQN8 whole entry): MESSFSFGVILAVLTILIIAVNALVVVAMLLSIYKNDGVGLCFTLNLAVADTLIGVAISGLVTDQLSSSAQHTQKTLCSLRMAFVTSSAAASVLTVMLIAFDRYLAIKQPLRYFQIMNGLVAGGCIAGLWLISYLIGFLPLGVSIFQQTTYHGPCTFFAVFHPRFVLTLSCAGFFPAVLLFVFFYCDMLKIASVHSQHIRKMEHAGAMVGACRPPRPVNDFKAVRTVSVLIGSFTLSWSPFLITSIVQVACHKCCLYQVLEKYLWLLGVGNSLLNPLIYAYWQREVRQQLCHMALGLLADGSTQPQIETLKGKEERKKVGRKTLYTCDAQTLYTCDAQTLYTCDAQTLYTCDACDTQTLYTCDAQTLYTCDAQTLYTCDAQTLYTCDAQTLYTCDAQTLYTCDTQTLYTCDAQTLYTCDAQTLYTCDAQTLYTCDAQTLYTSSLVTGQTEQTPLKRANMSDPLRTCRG

[6] = molecular target: T2, Glucose-dependent insulinotropic receptor; assay: Agonist activity at rat GPR119 in golden hamster HIT-T15 cells assessed as induction of glucose-induced insulin secretion after 2 hrs by A1phaLISA; format: functional, cell-based
How it was run: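 Hamster HIT-T15 beta cells were seeded at 5 × 10^4 cells/well and pre-incubated 2 h in KRBH with 0.2% BSA. They were then incubated 2 h at 37 °C with compound in KRBH containing 0.2% fatty-acid-free BSA and 10 mmol/L glucose. Secreted insulin was quantified by AlphaLISA. EC50 from n = 2.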

[7] = molecular target: T2, Glucose-dependent insulinotropic receptor; assay: Agonist activity at rat GPR119 in GLUTag cells assessed as induction of GLP-1 secretion after 2 hrs by ELISA; format: functional, cell-based
How it was run: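 Murine GLUTag L cells were seeded at 1 × 10^4 cells/well on poly-L-lysine and moved overnight to low-glucose DMEM. After a Hank's wash, cells were incubated 2 h at 37 °C with compound in KRBH containing 0.2% fatty-acid-free BSA and 10 mmol/L glucose. Active GLP-1 in the supernatant was measured by ELISA. EC50 from n = 2.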

[8] = Volume of distribution at steady state in rat at 0.1 mg/kg, iv administered as cassette dose by LC/MS/MS analysis; format: ADME, organism-based; conditions: in vivo
How it was run: (§3)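 Intravenous cassette dosing at 0.1 mg/kg in rats (the methods text says non-fasted mice). Plasma was obtained from blood samples, deproteinized, centrifuged, and analysed by LC/MS/MS.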

[9] = Clearance in rat at 0.1 mg/kg, iv administered as cassette dose by LC/MS/MS analysis; format: ADME, organism-based; conditions: in vivo; how it was run: as §3
[10] = AUC in […] at 1 mg/kg, po administered as cassette dose by LC/MS/MS analysis; format: ADME, organism-based, Rattus norvegicus; set-up: dose 1 mg/kg; conditions: in vivo
[11] = Mean residence time in rat at 1 mg/kg, po administered as cassette dose by LC/MS/MS analysis; format: ADME, organism-based; conditions: in vivo
How it was run: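 Rat cassette PK. Oral dose 1 mg/kg in 0.5% methylcellulose aqueous solution. The methods text says non-fasted mice. Blood was collected after dosing, and plasma was deproteinized and centrifuged. Compound in the supernatant was measured by LC/MS/MS.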

[12] = Oral bioavailability in […] at 1 mg/kg administered as cassette dose by LC/MS/MS analysis; format: ADME, organism-based, Rattus norvegicus; conditions: in vivo
Rattus norvegicus [13] = assay: Antidiabetic activity in NSTZ1.5 rat assessed as reduction in plasma glucose level at 0.3 to 3 mg/kg, po administered 60 mins prior to glucose challenge and measured up to 60 mins by OGTT; format: functional, organism-based; conditions: dose 0.3-3 mg/kg
Rattus norvegicus [14] = assay: Antidiabetic activity in orally dosed NSTZ1.5 rat assessed as reduction in insulin level administered 60 mins prior to glucose challenge and measured up to 60 mins by OGTT; format: functional, organism-based; conditions: dose 0.3-3 mg/kg
[15] = Intrinsic clearance in human liver microsomes; format: ADME, Microsome; conditions: read-out: CLH; how it was run: as §2
[16] = Partition coefficient, logD between 1-octanol and pH 7.4 aqueous buffer by chromatographic analysis; format: physicochemical; conditions: 1-octanol/pH 7.4 aqueous buffer
How it was run: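 LogD between 1-octanol and aqueous buffer at pH 7.4 was determined by a chromatographic procedure adapted from a published method.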

Chain of hERG (KCNH2) (Q12809 whole entry): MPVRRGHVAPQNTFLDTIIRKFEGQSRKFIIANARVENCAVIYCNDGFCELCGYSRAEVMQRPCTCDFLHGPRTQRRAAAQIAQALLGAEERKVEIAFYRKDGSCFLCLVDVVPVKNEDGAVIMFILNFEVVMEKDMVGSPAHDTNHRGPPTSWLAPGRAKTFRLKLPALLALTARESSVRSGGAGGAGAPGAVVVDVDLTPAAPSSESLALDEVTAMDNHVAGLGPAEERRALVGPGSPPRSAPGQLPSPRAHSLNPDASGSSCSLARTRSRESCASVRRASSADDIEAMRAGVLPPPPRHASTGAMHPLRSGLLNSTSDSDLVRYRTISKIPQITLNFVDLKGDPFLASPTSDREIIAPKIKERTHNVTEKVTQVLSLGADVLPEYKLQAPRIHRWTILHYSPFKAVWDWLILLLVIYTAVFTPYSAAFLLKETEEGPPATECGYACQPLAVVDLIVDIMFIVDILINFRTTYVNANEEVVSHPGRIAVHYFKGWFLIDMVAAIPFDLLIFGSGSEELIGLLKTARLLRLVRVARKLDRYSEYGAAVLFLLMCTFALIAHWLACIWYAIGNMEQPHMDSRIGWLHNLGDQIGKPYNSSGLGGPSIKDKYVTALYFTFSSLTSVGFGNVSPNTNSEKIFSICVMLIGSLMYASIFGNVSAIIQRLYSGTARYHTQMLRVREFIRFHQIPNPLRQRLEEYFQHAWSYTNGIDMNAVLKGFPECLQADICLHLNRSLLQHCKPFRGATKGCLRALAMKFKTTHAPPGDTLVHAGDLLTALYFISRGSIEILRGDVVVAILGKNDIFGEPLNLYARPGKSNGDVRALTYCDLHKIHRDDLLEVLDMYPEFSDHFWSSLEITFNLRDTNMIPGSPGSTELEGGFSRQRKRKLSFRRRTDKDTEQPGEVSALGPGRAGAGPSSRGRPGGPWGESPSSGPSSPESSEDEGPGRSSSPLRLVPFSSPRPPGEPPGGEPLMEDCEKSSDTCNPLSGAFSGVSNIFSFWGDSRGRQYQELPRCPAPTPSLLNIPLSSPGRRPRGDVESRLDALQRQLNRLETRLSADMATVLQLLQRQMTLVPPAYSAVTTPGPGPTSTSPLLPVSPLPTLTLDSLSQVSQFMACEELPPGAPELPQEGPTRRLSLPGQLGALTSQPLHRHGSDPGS

| SMILES | EC50 [1] [nM] | inhibition at 10 µM (hERG (KCNH2)) [%] | logD [16] | further results |
| --- | --- | --- | --- | --- |
| CC(C)(F)c1noc(N2CCC(N(c3cc(OC4CCN(S(C)(=O)=O)CC4)ncn3)C(F)(F)F)CC2)n1 | 4.6 | 19 | – | microsomal CLint [2]: 27 µL/min/mg; microsomal CLint [3]: < 1 µL/min/mg; solubility [4]: 21 µg/mL (≈ 38.1 µM); EC50 [5]: 24 nM; EC50 [6]: 4.8 nM; EC50 [7]: 3.8 nM; Vdss [8]: 1.27 L/kg; clearance [9]: 6.22 mL/min/kg; AUC [10]: 1540 ng·h/mL; MRT [11]: 4.05 h; bioavailability [12]: 57%; Activity (Rattus norvegicus [13]): Active; Activity (Rattus norvegicus [14]): Dose-Dependent Effect; microsomal CLint [15]: 27 µL/min/mg |
| CC(C)c1noc(N2CCC(N(c3cc(OC4CCN(S(C)(=O)=O)CC4)ncn3)C(F)(F)F)CC2)n1 | 2.7 | – | – | microsomal CLint [2]: 108 µL/min/mg; microsomal CLint [3]: 36 µL/min/mg; solubility [4]: 29 µg/mL (≈ 54.4 µM) |
| CS(=O)(=O)N1CCC(Oc2cc(N(C3CCN(c4nc(C5CC5)no4)CC3)C(F)(F)F)ncn2)CC1 | 5.4 | – | – | microsomal CLint [2]: 31 µL/min/mg; microsomal CLint [3]: 13 µL/min/mg; solubility [4]: 15 µg/mL (≈ 28.2 µM) |
| CC(C)(C)OC(=O)N1CCC(Nc2cc(N3CCc4cc(S(C)(=O)=O)ccc43)ncn2)CC1 | 300 | 80 | 2.7 | – |
| CCN(c1cc(N2CCc3cc(S(C)(=O)=O)ccc32)ncn1)C1CCN(C(=O)OC(C)(C)C)CC1 | 14 | 116 | 3.5 | – |
| CC(C)(C)OC(=O)N1CCC(N(c2cc(OC3CCN(S(C)(=O)=O)CC3)ncn2)C(F)(F)F)CC1 | 3.6 | – | – | – |
| CC(C)c1noc(N2CCC(N(c3cc(N4CCc5cc(S(C)(=O)=O)ccc54)ncn3)C(F)(F)F)CC2)n1 | 2.9 | – | 3.79 | solubility [4]: < 0.22 µg/mL |
| CN(c1cc(N(C2CCN(C(=O)OC(C)(C)C)CC2)C(F)(F)F)ncn1)C1CCN(S(C)(=O)=O)CC1 | > 10000 | – | – | – |
| CC(C)(C)OC(=O)N1CCC(N(c2cc(NC3CCN(S(C)(=O)=O)CC3)ncn2)C(F)(F)F)CC1 | 43 | – | – | – |
| CC(C)(C)OC(=O)N1CCC(N(CC2CC2)c2cc(N3CCc4cc(S(C)(=O)=O)ccc43)ncn2)CC1 | 51 | 100 | 4.1 | – |
| CC(C)(C)OC(=O)N1CCC(N(c2cc(OCC3CN(S(C)(=O)=O)C3)ncn2)C(F)(F)F)CC1 | 960 | – | – | – |
| CN(c1cc(N2CCc3cc(S(C)(=O)=O)ccc32)ncn1)C1CCN(C(=O)OC(C)(C)C)CC1 | 21 | 85 | 3.2 | – |
| CCCN(c1cc(N2CCc3cc(S(C)(=O)=O)ccc32)ncn1)C1CCN(C(=O)OC(C)(C)C)CC1 | 18 | 94 | 4 | – |
| CC(C)(C)OC(=O)N1CCC(N(c2cc(N3CCc4cc(S(C)(=O)=O)ccc43)ncn2)C(F)(F)F)CC1 | 2.5 | 13 | 4.1 | – |
| COCCN(c1cc(N2CCc3cc(S(C)(=O)=O)ccc32)ncn1)C1CCN(C(=O)OC(C)(C)C)CC1 | 29 | 120 | 3.4 | – |
| CC(C)(C)OC(=O)N1CCC(N(c2cc(O[C@H]3CC[C@H](S(C)(=O)=O)CC3)ncn2)C(F)(F)F)CC1 | 270 | – | – | – |
| CC(C)(C)OC(=O)N1CCC(N(c2cc(OC3CN(S(C)(=O)=O)C3)ncn2)C(F)(F)F)CC1 | 7100 | – | – | – |
| CC(C)c1noc(N2CCC(Oc3cc(N4CCc5cc(N6CCC[C@H](O)C6=O)ccc54)ncn3)CC2)n1 | – | – | – | microsomal CLint [15]: 10 µL/min/mg |
